Rows were chosen to be rich in hits. Some 1.4% of all compounds tested hit in one or more screens of this group.
CASP6 VEID inh: human caspase-6 inhibitors, primary screen, biochemical, VEID-R110 fluorescence, single point, set 2; AID 686996, 2013; hit rate 0.53% among 350,000; inhibition, % at 12.5 µM; purified caspase-6, Z-VEID-R110 cleavage fluorescence; P55212;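 active = mean inhibition across replicates at least about 35%, with every replicate also reaching that limit, limit read from the data; inconclusive = only one of the two criteria met; inactive = neither criterion met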;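 note: 0% = median of neutral control wells and 100% = no fluorescence left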
Target sequence (P55212 24-179 limits assumed): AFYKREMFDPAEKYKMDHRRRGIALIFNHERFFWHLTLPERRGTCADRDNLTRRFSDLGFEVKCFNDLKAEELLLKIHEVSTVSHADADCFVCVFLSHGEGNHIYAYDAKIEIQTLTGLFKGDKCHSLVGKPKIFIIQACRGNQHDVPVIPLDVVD
Target sequence (P55212 194-293 limits assumed): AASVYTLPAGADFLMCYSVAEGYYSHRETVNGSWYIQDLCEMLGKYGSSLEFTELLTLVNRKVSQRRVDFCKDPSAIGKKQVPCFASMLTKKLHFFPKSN
T cell modulator: modulators of CD8 T cell-vesicle binding, primary screen, mouse 2C CD8+ T cells, flow cytometry; AID 2052, 2009; hit rate 0.068% among 330,000; response (vesicle binding), % at 7 µM; 2C CD8+ T cell-vesicle binding; hits give low values;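 active = response, share of CD8 T cells binding vesicles, and their 90th percentile fluorescence all below set limits, cut at about 80% in these data, passing the limit was not always enough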;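 note: values below 100% mean blocked vesicle binding to the CD8+ T cells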
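Benchmarks: naked versus QL9-loaded vesicles / Assay system: purified 2C TCR transgenic mouse naive CD8+ T cells / Technique: high-throughput flow cytometry with anti-B7-1 and anti-CD8 staining / Timing: Cell–vesicle co-incubation 1.5 h at 37 °C, staining 20 min on ice / Read-out: percent CD8+ FL2 mean versus row control / Probe or stimulus: QL9-loaded Drosophila micro-vesicles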
Myeloid diff MLP: induction of myeloid progenitor differentiation, primary screen, cell-based, flow cytometry, MLPCN library; ER-HoxA9 myeloid progenitors, lysozyme-GFP differentiation; calls only at 10 µM; hit rate 1% among 360,000;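 active = normalized GFP-positive differentiation at or above the plate's own cutoff, the solvent-only control mean plus 3 SD; inconclusive = no clear call, values can overlap the other calls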;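 note: cells exposed to compound for four days before flow analysis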
Vif inh: HIV Vif self-association inhibitors, primary screen, imaging, HEK293T, single point | hit rate 0.35% among 340,000 | inhibition, % at 7.49 µM | HEK293T cells, Vif self-association by quenched fluorescence, 24 h; in the data active = inhibition above about 50%, passing the limit was not always enough; inconclusive = no clear call, values can overlap the other calls; inactive = below about 31%
Myeloid diff CP1: inducers of myeloid progenitor differentiation, confirmation, cell-based, GFP/Mac1 flow cytometry, cherry pick 01 | shares compounds with Myeloid diff MLP | hit rate 2% among 2,300 | AID 651706, 2012 | calls only | ER-HoxA9 myeloid progenitors, GFP/Mac1 double-positive flow;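 active = share of green or green-and-red cells above 9 and 9% in run 1 or 4 and 3% in run 2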
GFP autofluor: counter-screen for myeloid differentiation promoters: compound fluorescence | shares compounds with Myeloid diff MLP | ER-HoxA9 myeloid progenitors, no estrogen, GFP autofluorescence flow cytometry; vehicle wells 0%, positive control 100% | fluorescence response, % (test concentration not listed) | hit rate 7.4% among 2,300;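 active = over 5% cells positive for green fluorescent reporter, or over 2% positive for both it and APC stain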;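 note: range taken on the double positive population between DMSO and positive control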
An asterisk follows results filed as active; i = inactive; ? = inconclusive; · = no result given; + = active, no number.

SMILES	CASP6 VEID inh	T cell modulator	Myeloid diff MLP	Vif inh	Myeloid diff CP1	GFP autofluor
COc1ccc(-c2cc(C(F)(F)F)c(C#N)c(SCC(=O)Nc3nc(C)co3)n2)cc1	-1	149	i	-14	·	·
Cc1cc(=O)c2c([nH]1)c(C)cc1[nH]c(C)c(C)c12	-4	341	i	2	i	0
CCCNC(=O)N1CCC2(CC1)CN(Cc1ccc(F)cc1)[C@@H](CO)c1[nH]c3cc(OC)ccc3c12	0	·	·	·	·	·
CC=Cc1ccc2n(c1=O)C[C@@H]1[C@@H](CO)[C@H](C(=O)NCCC)[C@H]2N1C(=O)c1ccncc1 (mixture of isomers)	4	·	·	·	·	·
O=C(c1ccc2c(c1)OCO2)N1CCCc2ccccc21	·	306	i	-10	·	·
Cc1ccc(-c2nn(-c3ccccc3)cc2/C=C2\SC(=S)N(CC(=O)O)C2=O)cc1	31	247	i	4	·	·
COc1ccc(CN(C)C[C@H]2Oc3ccc(NC(=O)Cc4ccccc4)cc3C(=O)N([C@H](C)CO)C[C@H]2C)cc1	-1	·	·	·	·	·
O=C(Cn1c(=O)[nH]c2ccsc2c1=O)NC1CCCCC1	·	416	+	6	i	0
Cc1cc(Cl)cc(C)c1OCCCCn1ccnc1	·	345	i	·	·	·
Cc1[nH]nc2c1C1(C(=O)N(Cc3ccc(Cl)cc3)c3ccccc31)C(C#N)=C(N)O2 (centres undefined)	·	472	i	-28	i	0
O=C(NCCc1nc(-c2ccccc2Cl)no1)c1ccccc1	·	360	i	11	·	·
Cc1cccc(C)c1NC(=O)CN(C)C(=O)c1cccc(-n2cccc2)c1	15	355	i	·	·	·
Cc1ccc(S(=O)(=O)N2[C@@H](c3ccc(Cl)c(Cl)c3)C(C(=O)O)=C[C@H]2CC2CCCC2)cc1	16	374	i	-1	·	·
COC(=O)c1ccccc1NC(=O)C1CCC(=O)N1S(=O)(=O)c1ccc(C)cc1 (centres undefined)	1	300	i	8	i	0
C[C@@H]1CCCCO[C@H](CN(C)C(=O)Nc2ccc(F)cc2)[C@@H](C)CN([C@H](C)CO)C(=O)c2cc(NS(=O)(=O)c3cn(C)cn3)ccc2O1	1	·	·	·	·	·
CC(=O)N(C)c1cccc([N+](=O)[O-])c1	2	265	i	·	·	·
CC(C)COC(=O)c1ccc2c(c1O)C(=O)c1ccccc1C2=O	·	178	i	-3	i	6.1*
Cc1ccc(NC(=O)COC(=O)CN2C(=O)NC3(CCCC3)C2=O)cc1F	0	295	i	2	i	1
CCn1c(-c2ccc(F)cc2)n[nH]c1=S	·	164	i	7	i	0
CCCNC(=O)N(C)C[C@@H]1Oc2ncc(Br)cc2C(=O)N([C@H](C)CO)C[C@H]1C	11	·	·	·	·	·
CC1=C(C(=O)Nc2ccccc2Cl)C(c2ccc(N(C)C)cc2)NC(=O)N1 (centres undefined)	·	164	+	8	i	0
Cc1cccc(NC(=O)CC2CCC2)c1	·	469	i	17	i	0
C=CCn1c(SCC(=O)N(C)C2CCCCC2)nnc1C1CC1	-2	398	i	2	·	·
CC1CCN(c2ccc3c(c2)S(=O)(=O)c2cccc(C(=O)NCc4cccc(F)c4)c2C3=O)CC1	-6	523	i	8	·	·
Cc1c(Br)c(=O)oc2c(Br)c(O)c(O)cc12	47*	289	i	1	·	·
SMILES	CASP6 VEID inh	T cell modulator	Myeloid diff MLP	Vif inh	Myeloid diff CP1	GFP autofluor
COc1ccc2c(c1OC)C(=O)N(c1ccc3c(c1)CCC3)C2=O	·	353	i	38	i	0
Cn1c(SCC(=O)O)nnc1C1CCCCC1	0	367	+	12	i	0
CCCC[n+]1ccn(C2=C([O-])c3ccccc3C(=O)/C2=N\S(=O)(=O)c2ccc(Br)cc2)c1	1	248	i	0	i	0
COc1ccc(CNC(=O)C2CCCN(S(=O)(=O)c3c(C)n[nH]c3C)C2)cc1 (centres undefined)	·	455	i	?	i	2
COc1ccc(S(=O)(=O)N(C)C[C@@H]2Oc3ccc(NC(=O)NC(C)C)cc3CC(=O)N([C@@H](C)CO)C[C@H]2C)cc1	-1	·	·	·	·	·
CCN=c1scc(-c2ccc(F)cc2)n1/N=C/c1ccccn1	-2	495	i	4	·	·
CCCCn1c(N)c(N(CC(C)C)C(=O)CC(NC(=O)c2ccccc2Cl)c2ccccc2)c(=O)[nH]c1=O (centres undefined)	-1	·	i	-5	·	·
Cc1ccc(CNC(=O)COC(=O)c2nc(-c3ccccc3)oc2C)cc1	-2	496	i	2	i	0
CCN(CC)S(=O)(=O)c1cc(NC(=O)C2CCN(c3ncnc4sc(C)c(C)c34)CC2)ccc1Cl	0	400	+	·	i	0
O=S(=O)(c1ccc(Br)cc1)N1CCN(c2cc(-c3ccccc3)nc3ncnn23)CC1	2	328	i	-6	·	·
O=c1c2nncn2c2cccnc2n1CCNc1ncc(C(F)(F)F)cc1Cl	-1	222	i	-8	·	·
NC(=O)[C@@H]1[C@H]2C(=O)O[C@H](c3ccccc3)[C@H](c3ccccc3)N2[C@H](c2ccc(O)cc2)[C@@]12C(=O)Nc1ccc(C#CC3=CCCCC3)cc12	0	·	·	·	·	·
COc1cc2c(C#N)c(N3CCCCC3)nc(N)c2c(N)n1	·	196	i	2	·	·
CCC/C=C1/CCCOC(C(=O)NCc2ccc(C)o2)(C(F)(F)F)C1 (centres undefined)	1	322	+	-1	i	0
O=C(O)C1CCCCC1C(=O)NCCCn1ccnc1 (centres undefined)	-31	365	i	0	·	·
C[C@@H]1CCCCO[C@H](CN(C)CC2CCCCC2)[C@H](C)CN([C@H](C)CO)C(=O)c2cc(NC(=O)C3CCCCC3)ccc2O1	-1	·	·	·	·	·
C[C@@H]1CN([C@H](C)CO)S(=O)(=O)c2ccc(C#CC3(O)CCCC3)cc2O[C@@H]1CN(C)C(=O)Cc1cccnc1	2	·	·	·	·	·
CC12CS(=O)(=O)CC1SC(=S)N2c1ccccn1 (centres undefined)	·	424	+	-5	i	0
CCOC(=O)C1=C(C)NC(=O)NC1c1ccc(NC(C)=O)cc1 (centres undefined)	·	589	i	2	·	·
O=C(CCN1C(=O)/C(=C\c2cccs2)SC1=S)Nc1ccc(C(=O)O)cc1	5	190	i	·	·	·
COC(=O)c1cc2ccsc2n1CC(=O)N1CCCc2ccccc21	5	770	i	2	·	·
O=C(CCC(=O)N(CC(=O)NC1CCCCC1)c1ccc2c(c1)OCO2)Nc1ccccn1	·	159	i	7	i	0
